Data published in ChEMBL document CHEMBL3286182, “4-aminoquinolone piperidine amides: noncovalent inhibitors of DprE1 with long residence time and potent antimycobacterial activity” (J Med Chem, 2014).
≈ marks a conversion by molar mass, not a printed value. Calls of active or inactive are those of the source. The calls are words filed in the database; no cut-off is given here.

Assays:
[1] = Permeability of the compound from basolateral to apical side in human Caco2 cells; type: ADME, cell-based; details: Caco-2, read-out: permeability
[2] = test system: Mycolicibacterium smegmatis; assay: Ratio of IC50 for Mycobacterium smegmatis DprE1 Y321H mutant to IC50 for Mycobacterium smegmatis recombinant wild type DprE1
Procedure, shortened: (§1)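 Recombinant M. smegmatis DprE1 (thioredoxin-6His fusion), wild type or Y321H, 75 nM. Enzyme was preincubated 30 min in FAD assay mix: 50 mM glycylglycine pH 8.5, 200 mM potassium glutamate, 10 μM FAD, 0.002% Brij-35, 2% DMSO. Reaction was started with 300 μM farnesylphosphoryl-β-D-ribofuranose, 0.01 mg/mL HRP and 50 μM amplex red at 25 °C.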

[3] = test system: Escherichia coli; assay: Antimicrobial activity against Escherichia coli ARC523 at 100 uM; type: functional, organism-based
Procedure, shortened: (§2)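 Nonmycobacterial panel of Candida albicans, Gram-negative and Gram-positive pathogens.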

[4] = molecular target: Cytochrome P450 2C19 (Homo sapiens, UniProt P33261); assay: Inhibition of CYP2C19 (unknown origin); type: ADME
Chain of Cytochrome P450 2C19 (P33261 whole entry, canonical isoform): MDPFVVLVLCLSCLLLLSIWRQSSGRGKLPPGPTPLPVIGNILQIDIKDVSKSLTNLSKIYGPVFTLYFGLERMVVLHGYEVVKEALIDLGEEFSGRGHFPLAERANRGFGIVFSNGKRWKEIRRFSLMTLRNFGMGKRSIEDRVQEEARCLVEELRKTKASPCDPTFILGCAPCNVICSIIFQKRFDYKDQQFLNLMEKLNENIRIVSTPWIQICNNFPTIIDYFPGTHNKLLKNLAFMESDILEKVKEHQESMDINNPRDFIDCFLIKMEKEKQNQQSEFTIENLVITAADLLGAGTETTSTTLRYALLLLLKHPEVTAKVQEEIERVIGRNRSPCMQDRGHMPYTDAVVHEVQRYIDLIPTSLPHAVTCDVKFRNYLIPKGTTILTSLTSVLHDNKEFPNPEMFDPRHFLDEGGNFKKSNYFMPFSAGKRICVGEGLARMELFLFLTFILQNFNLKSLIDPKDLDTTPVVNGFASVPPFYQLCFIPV
Procedure, shortened: (§3)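 CYP inhibition IC50 measured on isoforms CYP3A4, CYP2D6, CYP2C9, CYP2C19 and CYP1A2.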

[5] = test system: Mycolicibacterium smegmatis; assay: Binding affinity to Mycobacterium smegmatis recombinant DprE1 assessed as half life
Procedure, shortened: (§4)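 Progress curves (fluorescence vs time) recorded at several inhibitor concentrations with 75 nM Msm DprE1 in the FAD/HRP/Amplex Red coupled assay, pH 8.5, 25 °C. A single-step reversible slow-binding model was fitted globally, with vs and vi fitted per concentration and koff and Kiapp shared. Half-life and residence time were derived from koff.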

[6] = Octanol-water partition coefficient, log D of the compound by shake-flask method; type: physicochemical
[7] = test system: Mycolicibacterium smegmatis; assay: Antimicrobial activity against Mycobacterium smegmatis mc2155 at 100 uM; type: functional, organism-based; details: str. MC2 155
[8] = test system: Pseudomonas aeruginosa; assay: Antimicrobial activity against Pseudomonas aeruginosa ARC545 at 100 uM; type: functional, organism-based; procedure, shortened: as §2
[9] = test system: Mycolicibacterium smegmatis; assay: Binding affinity to Mycobacterium smegmatis recombinant DprE1 assessed as residence time; procedure, shortened: as §4
[10] = test system: Mycobacterium tuberculosis; assay: Antimycobacterial activity against Mycobacterium tuberculosis H37Rv infected in human THP1 cells after 7 days; type: functional, organism-based; details: THP-1
[11] = test system: Mycobacterium tuberculosis; assay: Antimycobacterial activity against Mycobacterium tuberculosis over expressing DprE1 after 5 days by standard microdilution method; type: functional; details: 120 h
[12] = test system: Staphylococcus aureus; assay: Antimicrobial activity against Staphylococcus aureus ARC517 at 100 uM; type: functional, organism-based; procedure, shortened: as §2
[13] = Cytotoxicity against human A549 cells after 72 hrs by resazurin based fluorescence assay; type: cell-based; details: read-out: MIC
Procedure, shortened: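 Cytotoxicity read as MMIC, the MIC on the A549 cell line.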

[14] = molecular target: T1, Cytochrome P450 1A2 (Homo sapiens, UniProt P05177); assay: Inhibition of CYP1A2 (unknown origin); type: ADME; procedure, shortened: as §3
T1 sequence (P05177 whole entry): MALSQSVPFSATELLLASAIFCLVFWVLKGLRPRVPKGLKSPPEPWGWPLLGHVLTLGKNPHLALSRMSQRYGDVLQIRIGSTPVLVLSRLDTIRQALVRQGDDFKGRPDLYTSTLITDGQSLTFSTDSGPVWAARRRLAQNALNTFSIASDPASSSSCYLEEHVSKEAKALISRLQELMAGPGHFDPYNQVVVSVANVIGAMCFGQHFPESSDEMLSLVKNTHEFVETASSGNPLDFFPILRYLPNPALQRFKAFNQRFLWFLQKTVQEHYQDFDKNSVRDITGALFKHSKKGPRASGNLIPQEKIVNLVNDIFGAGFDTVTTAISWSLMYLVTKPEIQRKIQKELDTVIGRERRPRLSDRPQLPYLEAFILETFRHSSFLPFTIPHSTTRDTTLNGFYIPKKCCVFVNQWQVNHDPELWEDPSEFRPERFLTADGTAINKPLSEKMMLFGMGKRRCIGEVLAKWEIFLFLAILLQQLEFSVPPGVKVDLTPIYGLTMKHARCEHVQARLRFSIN

[15] = test system: Mycolicibacterium smegmatis; assay: Binding affinity to Mycobacterium smegmatis recombinant DprE1 assessed as dissociation constant; procedure, shortened: as §4
[16] = Inhibition of Mycobacterium smegmatis DprE1 Y321H mutant using farnesylphosphoryl-beta-D-ribofuranose as substrate assessed as conversion of amplex red to resorufin after 30 mins; parameters: species or system Mycolicibacterium smegmatis; procedure, shortened: as §1
[17] = test system: Escherichia coli; assay: Antimicrobial activity against Escherichia coli ARC524 at 100 uM; type: functional, organism-based; procedure, shortened: as §2
[18] = test system: Mycobacterium tuberculosis; assay: Antimycobacterial activity against Mycobacterium tuberculosis over expressing PimA after 5 days by standard microdilution method; type: functional; details: 120 h
[19] = test system: Klebsiella pneumoniae; assay: Antimicrobial activity against Klebsiella pneumoniae ARC1865 at 100 uM; type: functional, organism-based; procedure, shortened: as §2
[20] = test system: Mycobacterium tuberculosis; assay: Antimycobacterial activity against Mycobacterium tuberculosis over expressing TopA after 5 days by standard microdilution method; type: functional; details: 120 h
[21] = test system: Mycobacterium tuberculosis; assay: Antimycobacterial activity against Mycobacterium tuberculosis H37Rv under hypoxic condition after 6 days by resazurin assay; type: functional; details: 144 h
[22] = test system: Mycobacterium tuberculosis; assay: Antimycobacterial activity against Mycobacterium tuberculosis expressing GFP assessed as reduction of bacterial growth rate at 30 uM after 5 to 7 days; type: functional, organism-based
Procedure, shortened: (§5)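 GFP-expressing Mtb was grown several days in a microfluidic device with 7H9 flow medium. Compound at 30 μM was then flowed in from t = 118 h to t = 284 h, then washed out. Phase and GFP time-lapse images were taken at 1 h intervals to follow growth rate, morphology and lysis of single cells and microcolonies.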

[23] = Permeability of the compound from apical to basolateral side in human Caco2 cells; type: ADME, cell-based; details: Caco-2, read-out: permeability
[24] = Inhibition of Mycobacterium smegmatis recombinant DprE1 using farnesylphosphoryl-beta-D-ribofuranose as substrate assessed as conversion of amplex red to resorufin after 30 mins; parameters: species or system Mycolicibacterium smegmatis
Procedure, shortened: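 Msm DprE1 (thioredoxin-6His fusion of Msm Rv3790) at 75 nM, preincubated 30 min with 10 μM FAD. Buffer: 50 mM glycylglycine pH 8.5, 200 mM potassium glutamate, 0.002% Brij-35, 2% DMSO, 25 °C. Started with 300 μM farnesylphosphoryl-β-D-ribofuranose, 0.01 mg/mL HRP and 50 μM Amplex Red.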

[25] = test system: Haemophilus influenzae; assay: Antimicrobial activity against Haemophilus influenzae ARC158 at 100 uM; type: functional, organism-based; procedure, shortened: as §2
[26] = molecular target: Cytochrome P450 2D6 (Homo sapiens, UniProt P10635); assay: Inhibition of CYP2D6 (unknown origin); type: ADME; procedure, shortened: as §3
Chain of Cytochrome P450 2D6 (P10635 whole entry): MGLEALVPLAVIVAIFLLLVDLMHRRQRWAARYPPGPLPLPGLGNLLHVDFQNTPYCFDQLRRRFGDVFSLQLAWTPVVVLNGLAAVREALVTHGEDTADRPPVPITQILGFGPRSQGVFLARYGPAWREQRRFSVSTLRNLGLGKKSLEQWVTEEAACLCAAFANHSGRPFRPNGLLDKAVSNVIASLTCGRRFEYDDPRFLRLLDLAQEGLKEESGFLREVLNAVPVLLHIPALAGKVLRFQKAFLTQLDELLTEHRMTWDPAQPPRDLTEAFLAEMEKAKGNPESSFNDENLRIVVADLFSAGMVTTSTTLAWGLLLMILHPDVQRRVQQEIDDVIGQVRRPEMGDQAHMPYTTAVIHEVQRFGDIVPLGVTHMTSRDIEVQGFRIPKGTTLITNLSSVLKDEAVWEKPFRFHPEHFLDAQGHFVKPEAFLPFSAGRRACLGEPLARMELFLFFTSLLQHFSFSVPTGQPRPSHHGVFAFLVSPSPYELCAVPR

[27] = Fraction unbound in human plasma at 20 uM after 18 hrs by equilibrium dialysis method; type: ADME, cell-free
[28] = test system: Mycolicibacterium smegmatis; assay: Time dependent inhibition of Mycobacterium smegmatis recombinant DprE1 using farnesylphosphoryl-beta-D-ribofuranose as substrate assessed as conversion of amplex red to resorufin at 4.6 to 3333 nM
Procedure, shortened: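 Coupled fluorescence assay at 25 °C with 75 nM recombinant Msm DprE1 (wild type or Y321H) in 50 mM glycylglycine pH 8.5, 200 mM potassium glutamate, 10 μM FAD, 0.002% Brij-35, 2% DMSO. Enzyme preincubated 30 min, then started with 300 μM FPR, HRP and 50 μM Amplex Red. Progress curves followed over 0−40 min, with background subtracted.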

[29] = test system: Mycobacterium tuberculosis; assay: Antimycobacterial activity against Mycobacterium tuberculosis H37Rv at >MIC after 21 to 28 days; type: functional
[30] = test system: Mycobacterium tuberculosis; assay: Antimycobacterial activity against Mycobacterium tuberculosis expressing GFP assessed as change bacterial morphology at 30 uM after 5 to 7 days; type: functional, organism-based; procedure, shortened: as §5
[31] = test system: Haemophilus influenzae; assay: Antimicrobial activity against Haemophilus influenzae ARC446 at 100 uM; type: functional, organism-based; procedure, shortened: as §2
[32] = Intrinsic clearance in rat cryopreserved hepatocytes assessed per 10^6 cells at 1 uM up to 120 mins by LC-MS/MS analysis; type: ADME, cell-based, Hepatocyte; details: read-out: CLH
[33] = molecular target: Cytochrome P450 2C9 (Homo sapiens, UniProt P11712); assay: Inhibition of CYP2C9 (unknown origin); type: ADME; procedure, shortened: as §3
Chain of Cytochrome P450 2C9 (P11712 whole entry): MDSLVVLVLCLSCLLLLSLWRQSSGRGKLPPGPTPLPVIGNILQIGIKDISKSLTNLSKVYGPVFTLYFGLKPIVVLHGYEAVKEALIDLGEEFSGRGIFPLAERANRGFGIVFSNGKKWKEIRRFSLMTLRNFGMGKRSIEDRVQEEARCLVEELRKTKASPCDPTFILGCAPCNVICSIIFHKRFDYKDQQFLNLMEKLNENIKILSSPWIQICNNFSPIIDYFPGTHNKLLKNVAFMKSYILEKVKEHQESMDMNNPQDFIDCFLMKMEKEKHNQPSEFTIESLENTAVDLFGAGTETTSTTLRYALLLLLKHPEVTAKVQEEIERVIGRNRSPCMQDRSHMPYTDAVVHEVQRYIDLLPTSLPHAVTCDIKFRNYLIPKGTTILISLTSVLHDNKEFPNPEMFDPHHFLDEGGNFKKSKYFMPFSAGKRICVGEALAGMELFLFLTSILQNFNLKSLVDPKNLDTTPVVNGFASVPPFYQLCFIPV

[34] = test system: Mycobacterium tuberculosis; assay: Antimycobacterial activity against Mycobacterium tuberculosis H37Rv after 5 days by standard microdilution method; type: functional; details: 120 h
[35] = test system: Streptococcus pneumoniae; assay: Antimicrobial activity against Streptococcus pneumoniae ARC548 at 100 uM; type: functional, organism-based; procedure, shortened: as §2
[36] = Solubility of the compound in 0.1 M phosphate buffer at pH 7.4 after 24 hrs by UV and MS analysis; type: physicochemical
[37] = Intrinsic clearance in human liver microsomes at 1 uM up to 30 mins by LC-MS/MS analysis; type: ADME; details: read-out: CLH
[38] = test system: Mycobacterium tuberculosis; assay: Antimycobacterial activity against Mycobacterium tuberculosis expressing GFP assessed as bacterial lysis at 30 uM after 5 to 7 days measured after drug washout; type: functional, organism-based; procedure, shortened: as §5
[39] = test system: Candida albicans; assay: Antimicrobial activity against Candida albicans ARC527 at 100 uM; type: functional, organism-based; procedure, shortened: as §2
[40] = molecular target: Cytochrome P450 3A4 (Homo sapiens, UniProt P08684); assay: Inhibition of CYP3A4 (unknown origin); type: ADME; procedure, shortened: as §3
Chain of Cytochrome P450 3A4 (P08684 whole entry): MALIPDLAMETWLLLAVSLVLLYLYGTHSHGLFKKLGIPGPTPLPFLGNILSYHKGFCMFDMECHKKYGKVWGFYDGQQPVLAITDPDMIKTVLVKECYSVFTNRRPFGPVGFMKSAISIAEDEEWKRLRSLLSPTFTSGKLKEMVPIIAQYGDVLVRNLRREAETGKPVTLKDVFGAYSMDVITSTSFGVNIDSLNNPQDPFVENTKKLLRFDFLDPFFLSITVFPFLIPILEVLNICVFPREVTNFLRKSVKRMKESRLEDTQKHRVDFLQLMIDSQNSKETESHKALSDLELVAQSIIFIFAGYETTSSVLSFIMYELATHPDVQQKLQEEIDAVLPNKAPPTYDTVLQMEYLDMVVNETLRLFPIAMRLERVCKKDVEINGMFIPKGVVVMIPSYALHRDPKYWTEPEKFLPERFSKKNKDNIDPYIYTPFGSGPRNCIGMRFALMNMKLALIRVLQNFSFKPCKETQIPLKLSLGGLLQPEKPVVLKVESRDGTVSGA

[41] = test system: Pseudomonas aeruginosa; assay: Antimicrobial activity against Pseudomonas aeruginosa ARC546 at 100 uM; type: functional, organism-based; procedure, shortened: as §2
[42] = test system: Mycobacterium tuberculosis; assay: Antimycobacterial activity against Mycobacterium tuberculosis over expressing InhA after 5 days by standard microdilution method; type: functional; details: 120 h
[43] = test system: Mycolicibacterium smegmatis; assay: Antimicrobial activity against Mycobacterium smegmatis ATCC 607 at 100 uM; type: functional, organism-based

For `Cn1ncc(C(=O)N2CCC(Nc3cc(=O)[nH]c4ccc(F)cc34)CC2)c1Cl`, the Papp B→A [1] was 13 ×10⁻⁶ cm/s, the fold change (FC) [2] was 111 and the Activity [3] was “inactive”. For the same compound, the INH [4] was greater than 30 µM, the T1/2 [5] was 1.38 h and the logD [6] was 2. The Activity [7] was “inactive”, the Activity [8] was “inactive” and the TIME [9] was 1.98 h. For the same compound, the Activity [10] was “Active”, the MIC [11] was 100 µM (≈ 40.4 µg/mL) and the Activity [12] was “inactive”. It also gave an MCC at 72 h [13] greater than 200 µM, an INH [14] greater than 30 µM and a Kdiss [15] of 0.00012 s⁻¹. For the same compound, the IC50 [16] was 9.47 µM, the Activity [17] was “inactive” and the MIC [18] was 1.6 µM (≈ 0.646 µg/mL). For the same compound, the Activity [19] was “inactive”, the MIC [20] was 0.8 µM (≈ 0.323 µg/mL) and the IC80 [21] was greater than 100 µM. The Activity [22] was “Active”, the Papp A→B [23] was 0.6 ×10⁻⁶ cm/s and the IC50 [24] was 0.005 µM. For the same compound, the Activity [25] was “inactive”, the INH [26] was greater than 30 µM and the fraction unbound at 18 h, 20 µM [27] was 0.4. The inhibition [28] was “Active”, the MBC [29] was 3.1 µM (≈ 1.25 µg/mL) and the Activity [30] was “Active”. For the same compound, the Activity [31] was “inactive”, the hepatocyte CLint at 1 µM [32] was 5.6 µL/min/1e6 cells and the INH [33] was greater than 30 µM. For the same compound, the MIC [34] was 1.56 µM (≈ 0.63 µg/mL), the Activity [35] was “inactive” and the solubility at 24 h [36] was 105 µM (≈ 42.4 µg/mL). The microsomal CLint at 1 µM [37] was less than 4.8 µL/min/mg, the Activity [38] was “Active” and the Activity [39] was “inactive”. The INH [40] was greater than 30 µM, the Activity [41] was “inactive” and the MIC [42] was 1.6 µM (≈ 0.646 µg/mL). For the same compound, the Activity [43] was “inactive”.
